An excerpt weighted towards active compounds, which were near 3.1% of everything screened.
hERG protect: shields human hERG channel from block by proarrhythmic agents; Q12809; activation (rescue from dofetilide block), less the hit threshold, % at 10 µM; CHO-hERG, FluxOR thallium flux, dofetilide IC70 present; 310,000 compounds, 0.51% hits;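 active = activation above the mean of controls blocked by dofetilide plus 5 SD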;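 note: thallium influx through hERG after potassium depolarization seen as dye fluorescence rise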
KCNQ1 pot: potentiates or activates the human KCNQ1 potassium channel. P51787. CHO-K1 KCNQ1, thallium flux FluxOR fluorescence; active compounds read high. B-score at 10 µM. 310,000 compounds, 0.35% hits. AID 2648;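 active = fluorescence ratio B-score, a plate-corrected score, at least three library SD, with initial intensity B-score within 5 SD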
Target sequence (P51787 whole entry, looked up): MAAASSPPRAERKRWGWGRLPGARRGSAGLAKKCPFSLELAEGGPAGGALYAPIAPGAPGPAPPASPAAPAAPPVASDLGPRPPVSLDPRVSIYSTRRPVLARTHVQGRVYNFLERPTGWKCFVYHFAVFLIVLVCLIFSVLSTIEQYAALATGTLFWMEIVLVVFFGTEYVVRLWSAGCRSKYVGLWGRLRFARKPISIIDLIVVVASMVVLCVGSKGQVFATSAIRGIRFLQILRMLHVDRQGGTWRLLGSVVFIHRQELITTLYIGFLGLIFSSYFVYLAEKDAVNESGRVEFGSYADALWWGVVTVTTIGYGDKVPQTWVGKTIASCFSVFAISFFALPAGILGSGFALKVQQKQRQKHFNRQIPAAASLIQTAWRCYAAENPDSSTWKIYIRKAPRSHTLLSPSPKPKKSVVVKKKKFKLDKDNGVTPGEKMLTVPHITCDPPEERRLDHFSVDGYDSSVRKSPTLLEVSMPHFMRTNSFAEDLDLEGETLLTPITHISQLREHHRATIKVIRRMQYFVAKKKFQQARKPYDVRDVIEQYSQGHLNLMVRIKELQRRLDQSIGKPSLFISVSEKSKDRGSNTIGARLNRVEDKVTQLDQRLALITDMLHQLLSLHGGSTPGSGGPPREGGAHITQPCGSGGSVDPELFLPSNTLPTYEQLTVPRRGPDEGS
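Doses: Single concentration per compound, DMSO matched to controls | Test system: KCNQ1-transfected CHO-K1 cells | Timing: 90 min dye loading and 20 min compound exposure, both at room temperature | Measured by: Kinetic FluxOR thallium fluorescence, 10-s 1-Hz baseline, 110-s post-stimulus read | Medium: Assay buffer with matched DMSO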
KCNK3 block: human KCNK3 channel inhibition, primary screen. CHO-KCNK3 thallium flux, FluxOR fluorescence; active compounds read low. AID 602410. B-score at 10 µM. 340,000 compounds, 0.84% hits;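 active = B-score under library mean minus 4 SD, starting fluorescence ratio at most library mean plus 5 SD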;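 note: more negative B-score means stronger inhibition of thallium flux through KCNK3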
KCNK9 block: inhibitors of human KCNK9 two-pore domain potassium channel; Q9NPC2; HEK293 KCNK9, FluxOR thallium flux fluorescence; active compounds read low; B-score at 10 µM; 310,000 compounds, 1.2% hits;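 active = ratio B-score over 3 SD below the library mean, with starting fluorescence within 5 SD of its mean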;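 note: negative B-score means less thallium flux so channel inhibition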
KCNQ1 block: human KCNQ1 channel inhibition; CHO-K1 KCNQ1, FluxOR thallium flux fluorescence; active compounds read high; B-score at 10 µM; 310,000 compounds, 1.3% hits; AID 2642;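 active = compounds whose thallium flux B-score, printed positive for inhibition, exceeds three library SD while starting fluorescence stays within three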;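 note: channel opened by potassium depolarization with thallium stimulus after 20 min compound exposure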
Active calls of the source: *; i = inactive; / = not tested or not shown.

SMILES | hERG protect | KCNQ1 pot | KCNK3 block | KCNK9 block | KCNQ1 block
Cc1csc(NC(=O)c2c(-c3ccccc3)noc2C)n1 | -12.9 | i | i | i | i
Cc1cc(C)n(-c2ccc(C(=O)Nc3cccc(S(=O)(=O)N(C)C)c3)cc2)n1 | -15.8 | i | i | i | i
CC(C(=O)N(C)C1CCCCC1)N1CCC(C(N)=O)CC1 (stereo not drawn) | -3.8 | i | i | i | i
CC(C)NC(=O)Nc1n[nH]c(Nc2ccc(Cl)cc2)n1 | 5.3* | i | i | i | i
Cc1nc(N2CCCCC2C)c2c(C)c(C(=O)Nc3cccc(C(F)(F)F)c3)sc2n1 (stereo not drawn) | -9.7 | i | i | i | 7*
CC(C)Cc1ccccc1O | -3.6 | i | / | i | i
O=C(O)c1cc([N+](=O)[O-])ccc1NCCCc1ccccc1 | -10.4 | i | i | i | 6*
COc1ccc(C(=O)Nc2cccc(-c3nnc(-c4ccco4)o3)c2)cc1 | -26.7 | i | i | i | i
COc1ccccc1OCC(=O)Nc1oc(-c2ccccc2)c(-c2ccccc2)c1C#N | / | / | -9.38* | / | /
CC(NC(=S)NC(=O)c1ccccc1Br)c1ccccc1 (stereo not drawn) | -0.5 | 8* | i | i | i
CC(=O)Nc1ccc2nc(-c3ccco3)[nH]c2c1 | -3.3 | i | i | i | i
Cc1cc(Sc2ncnc(N)c2[N+](=O)[O-])ncn1 | -24.5 | i | i | i | 6*
OC1(c2ccc(Br)cc2)CN(c2ccccc2)C2=[N+]1CCS2 (stereo not drawn) | -17.6 | i | i | i | i
COC(=O)C1=C(Nc2ccccc2NS(=O)(=O)c2ccc(C(F)(F)F)cc2Cl)CSC1 | -11.2 | i | i | i | 6*
O=C(O)c1ccc(NC(=S)NC(=O)c2ccc3ccccc3c2)cc1 | -2.5 | i | i | i | i
CCCCCCCCNc1nc(Cl)nc(NCc2ccco2)n1 | -7.1 | i | i | i | i
CC(Sc1nnc(C2CC2)n1C)C(=O)Nc1ccc(N2CCOCC2)cc1 (stereo not drawn) | / | / | i | / | /
CS(=O)(=O)N(Cc1nc(-c2ccc(F)cc2)no1)c1ccccc1Cl | / | / | i | / | /
Cc1ccc(-c2cc(C(=O)N/N=C/c3c(C)nn(-c4ccccc4)c3C)[nH]n2)cc1 | -7.2 | i | i | i | 13*
O=C(CSCC(=O)N1CCCCC1)Nc1nc(-c2ccccc2)c(-c2ccccc2)s1 | / | / | -10.9* | / | /
COC(=O)c1cc(OC)c(OC)cc1NC(=O)c1cc(C(C)(C)C)oc1C | -8.4 | i | i | i | i
O=C(N/N=C\c1cn(-c2ccccc2)nc1-c1ccccc1)c1ccc(Br)o1 | -8.8 | i | i | -7.13* | 13*
COc1cc(/C=N/NC(=O)c2cccc(S(=O)(=O)N3CCCC3)c2)cc(OC)c1O | -6.5 | i | i | i | i
COc1ccc(Cl)cc1N(C)C(=O)CCNC(=O)Cn1cnc2ccccc2c1=O | 5.0* | i | i | i | i
O=C(CCCn1nnnc1CN1CCOCC1)N1CCC(c2ccccc2Cl)C1 (stereo not drawn) | -9.8 | i | i | i | i
SMILES | hERG protect | KCNQ1 pot | KCNK3 block | KCNK9 block | KCNQ1 block
CCCC(=O)Nc1ccc(OCC(O)CNC(C)C)c(C(C)=O)c1 (stereo not drawn) | -8.6 | 9* | i | i | i
O=C(NCCN1CCOCC1)c1ccc2c(c1)N(Cc1ccccc1F)C(=O)c1ccccc1S2 | -14.2 | i | i | i | i
CC(CCc1ccccc1)NC(=O)c1cccs1 (stereo not drawn) | 4.9* | i | i | i | i
COc1ccc(C(=O)OCc2csc(C)n2)c(O)c1 | -6.8 | i | i | i | i
O=C(COc1ccc(Cl)cc1Br)Nc1ccccc1N1CCCC1 | -11.8 | i | i | i | i
COc1ccc(CC2=CC(=O)c3ccccc3C2=O)cc1 | -6.3 | i | i | i | 8*
Cc1ccccc1NC(=O)c1cccc(NC(=O)c2ccco2)c1 | -9.2 | i | i | i | i
CCN(Cc1ccccc1)C(=O)c1cc(S(=O)(=O)N2CCOCC2)cn1C | -5.6 | i | i | i | i
CCOC(=O)/C=C1\SCC(=O)N1CC(=O)Nc1cc(S(=O)(=O)N(C)C)ccc1C | / | / | i | / | /
Cc1ccc(OCC(=O)NNC(=S)NC(=O)c2cccs2)c(C)c1 | -16.1 | 34* | i | i | i
COc1cccc(NC(=S)NCCN2CCOCC2)c1 | -12.4 | 12* | i | i | i
Cc1nn(C(=O)CNC(=O)c2ccccc2)c(C)c1C | 8.0* | i | i | i | i
CCN(c1ccccc1)S(=O)(=O)c1ccc(C(=O)NCC(=O)Nc2ccc(F)c(F)c2F)cc1 | / | / | i | / | /
O=C1C2C3C=CC(C3)C2C(=O)N1/N=C/c1cc(Br)cc([N+](=O)[O-])c1O (stereo not drawn) | -6.3 | i | i | i | 7*
CN(C)S(=O)(=O)N(Cc1ccc(Br)cc1)c1ccccc1 | -8.2 | i | i | -7.43* | i
Cc1ccc(CNC(=O)[C@@H](NC(=O)C2CCN(C(=O)[C@@H](N)CC(C)C)CC2)C(C)C)cc1 | -2.0 | i | i | i | i
O=C(NCc1ccccn1)C1CCN(Cc2cccc(OCc3ccccc3)c2)CC1 | -5.8 | 8* | i | i | i
Oc1ccc(Cl)cc1C1=NNC(c2cccs2)C1 (stereo not drawn) | 6.2* | 20* | i | i | i
CC(C)(C)Cc1nnc(NC(=O)c2ccco2)s1 | 17.6* | i | i | i | i
Cc1ccc(OCC(=O)OCC(=O)c2cccc([N+](=O)[O-])c2)cc1C | -6.8 | i | i | i | i
COc1ccc(C(=O)Nc2cccc(OC(=O)c3ccco3)c2)cc1 | -4.0 | i | i | i | i
O=C(Nc1ccc(Oc2ccc(NC(=O)c3ccco3)c(NC(=O)c3ccco3)c2)cc1)c1ccco1 | -5.0 | i | i | i | i
O=C(Nc1ccccc1)OCCNC1CCCCC1 | / | / | i | / | /
CC(CNC(=O)COc1ccccc1)OC(=O)Nc1ccc(Cl)c(Cl)c1 (stereo not drawn) | -22.7 | 9* | i | i | i
CC(C)COc1ccc(-c2nn(-c3ccccc3)cc2/C=C2/SC(=S)N(CC(=O)O)C2=O)cc1 | -5.3 | 8* | i | i | i
CCOC(=O)c1c(NC(C)=O)sc2c1CCC(C=NCCCN(CC)CC)=C2Sc1ccccc1 | -8.3 | i | -9.64* | -7.24* | i
O=[N+]([O-])c1cc([N+](=O)[O-])c(Oc2cccc(Cl)c2Cl)cc1NN1CCCCC1 | -6.5 | i | i | i | i
O=C(c1cc(-c2ccccc2)on1)N1CCCC1 | 5.0* | i | i | i | i

High-throughput results from PubChem BioAssay.
